Screening data from PubChem.
RAM network inh = yeast RAM network inhibition; AID 868; inhibition, % at 50 µM; hit rate 1.8% among 190,000; S. cerevisiae dse1pr::URA3 reporter, 5-FOA growth OD615, 2 d; analog-sensitive cbk1-as2 kinase mutant strain;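 active = inhibition above a set limit, 3 SD over mean compound inhibition, cut at about 8.4% in these data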;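 also: 0% = DMSO-only wells with no growth and 100% = 10 µM 1-NA-PP1 full growth; inhibition rescues growth on 5-FOA so higher OD means more RAM inhibition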
Measles CPE = protection of cells from measles virus | hit rate 1.5% among 140,000 | AID 841 | protection (pct of control), % at 4 µM | Measles virus-infected cells, CPE protection, absorbance; in the data active = protection mostly above about 24%, no sharp cut-off; inactive = mostly below about 26%
Yeast growth inh = reduces growth of yeast BB579 in restrictive medium | S. cerevisiae BB579 growth, OD615, 48 h | inhibition, % at 10 µM | hit rate 0.51% among 140,000;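 active = inhibition above a set limit, 3 SD over the mean compound inhibition, cut at about 44% in these data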
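Material: Saccharomyces cerevisiae DeaD strain BB579, replicative lifespan model yeast; buffer or medium: CSMM-D restrictive synthetic medium containing dextrose (glucose); compound: 10 µM single dose, DMSO 0.25%; timing: 48 h compound exposure at 30 °C after 4 h preincubation; signal: turbidity as optical density at 615 nm; benchmarks: positive control amphotericin B 10 µg/mL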
INS promoter inh = TRM-6 insulin promoter activity inhibition | TRM-6 cells, insulin promoter-eGFP reporter, imaging; reporter expression induced with tamoxifen | inhibition, % at 2 µM | hit rate 0.9% among 130,000;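 active = inhibition above the mean plus 3 SD, with well images judged a real hit on visual review, cut at about 60% in these data, passing the limit was not always enough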
MDM2 E3 inh = blocks human Mdm2 ubiquitin ligase activity. Q00987. cell-based MDM2 ubiquitination luciferase reporter, 2 h; 0 = plate control, 100 = twice control, blank-subtracted. signal enhancement, % at 5 µM. hit rate 0.11% among 210,000. AID 1230;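 active = signal enhancement of 30% or more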;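 also: luminescence tracks abundance of the self-degrading MDM2-luciferase fusion protein; higher signal means inhibition of MDM2 E3 ligase activity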
Target sequence (Q00987 whole entry, looked up, the tested form may be a part): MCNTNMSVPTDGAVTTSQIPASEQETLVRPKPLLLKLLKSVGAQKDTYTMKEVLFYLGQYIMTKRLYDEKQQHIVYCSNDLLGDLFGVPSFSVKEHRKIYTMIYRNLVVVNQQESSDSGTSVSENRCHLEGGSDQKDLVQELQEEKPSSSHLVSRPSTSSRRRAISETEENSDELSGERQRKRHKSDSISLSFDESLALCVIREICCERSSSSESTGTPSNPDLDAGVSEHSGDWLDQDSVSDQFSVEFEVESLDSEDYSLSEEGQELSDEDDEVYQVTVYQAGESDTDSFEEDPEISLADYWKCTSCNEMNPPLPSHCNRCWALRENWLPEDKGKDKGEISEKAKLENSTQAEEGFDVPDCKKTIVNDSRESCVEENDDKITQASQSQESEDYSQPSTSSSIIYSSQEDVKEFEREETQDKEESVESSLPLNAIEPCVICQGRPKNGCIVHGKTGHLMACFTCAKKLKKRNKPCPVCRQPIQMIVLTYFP
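Material: stable MDM2–luciferase fusion reporter cells / Quantity: 2000 cells/well / Dosing: single 5 µM compound dose, 0.2% final DMSO / Buffer or medium: DMEM / Schedule: 4 h cell settling then 2 h compound exposure, 37 °C / Detection: luminescence with SteadyLite reagent, 15 min at room temperature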
Yeast lifespan up = extends the lifespan of yeast. S. cerevisiae growth with nicotinamide, OD615; deaD strain in restrictive glucose medium. inhibition of the nicotinamide effect, % at 10 µM. hit rate 0.68% among 130,000. AID 775;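 active = inhibition above a set limit, placed 3 SD over the median of all compounds, cut at about 26% in these data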;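 also: 0% = nicotinamide-treated wells and 100% = cells grown without nicotinamide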
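Assay system: engineered S. cerevisiae DeaD replicative-lifespan strain, galactose-grown log-phase cells; Buffer or medium: CSMM-D glucose medium, restrictive; Probe or stimulus: nicotinamide 1.5 mM; Compound: single dose 10 µM compound, 0.25% DMSO; Schedule: 4 h preincubation then 48 h treatment at 30 °C; Technique: OD615 measurement.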
Active calls of the source: *; i = inactive; nt = no result shown. An excerpt weighted towards active compounds, which were near 4% of everything screened.

SMILES	RAM network inh	Measles CPE	Yeast growth inh	INS promoter inh	MDM2 E3 inh	Yeast lifespan up
CN(C)C1(CNC(=S)Nc2ccccc2C(F)(F)F)CCCCC1	1	nt	nt	nt	-22	nt
COc1ccc(CCNC(=O)c2ccc(N(C)S(=O)(=O)c3ccccc3)cc2)cc1	nt	nt	nt	nt	-1	nt
Cc1cc(N=Nc2ccccc2)c(NCC(O)C(O)C(O)CO)cc1C (stereo not given)	10*	nt	nt	82*	-9	nt
CC(=O)C1=NN(c2ccccc2)C2(S1)S/C(=C\c1ccccc1)C(=O)N2c1ccccc1 (stereo not given)	3	34*	-65	-27	-9	-5
CCOC(=O)C1=C(Cc2ccc(F)cc2)C(=O)c2ccccc2C1=O	6	11	-10	-22	-2	7
CCCn1nc(NC(=O)c2ccccn2)c2cc3cc(C)ccc3nc21	9.2*	4	-29	20	-3	-5
Cc1cc(/C=N/n2cnnc2)c(C)n1-c1ccc(Cl)cc1	2	8	2	-128	-28	3
CC1S/C(=C(\C#N)C(N)=O)N(c2ccc(F)cc2)C1=O (stereo not given)	0	14	-41	nt	-18	-4
O=C(/C=C/c1ccc(S(=O)(=O)N2CCOCC2)cc1)NCc1ccccc1Cl	1	19	-16	52	6	2
CCOC(=O)C1CC(=O)c2cc(OC)c(OC)cc2C1 (stereo not given)	nt	nt	nt	nt	-10	nt
NCCNC[C@@H]1COC2(CCCCCCCCCCC2)O1	nt	nt	nt	nt	-10	nt
COc1ccc(Cn2c(O)c(C=Nc3ccc(OC)cc3)c3ccccc3c2=O)cc1	4	7	-7	-9	-2	4
COc1cccc(C(=O)N2CCOCC2)c1	2	nt	nt	65*	-2	nt
CN1CCN(/C=N/c2c(C#N)cnn2Cc2ccccc2)CC1	0	3	-7	nt	10	-2
Cc1ccc(OCc2nnc(SCC(=O)c3ccccc3)n2-c2ccccc2)cc1	9.4*	11	-35	-38	-2	nt
O=C(CN1CCCCCC1)Nc1ccccc1F	0	8	-54	-37	-9	-5
CCCCC(=O)NC(=S)NNS(=O)(=O)c1ccccc1	1	42*	-30	22	-9	11
C(=N\Nc1nc2ccccc2[nH]1)/c1ccc2c(c1)OCO2	1	nt	nt	38	-10	nt
O=C(N/C(=C/c1cn(-c2ccccc2)nc1-c1ccccc1)C(=O)N1CCOCC1)c1ccc(Cl)cc1Cl	8.9*	3	-63	-42	3	6
O=C(NCc1csc(-c2ccccc2)n1)c1cc(F)cc2c1OCOC2	nt	nt	nt	nt	-10	nt
Cc1cc(C=C2C(=O)c3ccccc3C2=O)c(C)n1-c1cccc(C(=O)O)c1	8.8*	nt	nt	-21	-31	nt
Cc1noc(C)c1C(=O)N1CCN(c2ccc(OCc3ccccc3)cc2)CC1	nt	nt	nt	nt	-17	nt
NC(=O)C1CCN(S(=O)(=O)c2cccc(S(=O)(=O)N3CCCCC3)c2)CC1	0	5	-20	38	2	-27
Nc1nc2c(Cl)ccc(Cl)c2s1	1	nt	nt	nt	-10	nt
COC(=O)c1cc(=O)n(CCc2ccc(OC)cc2)c(=Nc2ccc(F)c(Cl)c2)s1	9.5*	3	25	nt	-5	3
SMILES	RAM network inh	Measles CPE	Yeast growth inh	INS promoter inh	MDM2 E3 inh	Yeast lifespan up
CCn1nnc2sc3c(c2c1=O)CCC(C)C3 (stereo not given)	1	22	-13	78*	-8	25
CC1(C)CC(=O)C2=C(C1)OC(N)=C([N+](=O)[O-])C2c1ccc(F)cc1 (stereo not given)	nt	nt	nt	nt	-5	nt
O=C(c1ccc(Cl)c([N+](=O)[O-])c1)N1CCN(Cc2ccc3c(c2)OCO3)CC1	0	nt	nt	-121	1	nt
CN(C)S(=O)(=O)N1CCN(c2ccc([N+](=O)[O-])c(NC3CC3)c2)CC1	8.6*	nt	nt	nt	-2	nt
CCCN1C(=O)/C(=C/c2ccncc2)SC1=S	1	8	-48	7	2	54*
Cc1occc1C(=O)NC1CCCCCCC1	0	28*	-1	33	-4	6
COC(=O)c1cc2c(-c3ccccc3)cc3ccccn3c-2c1C(=O)OC	6	79*	-35	-105	-15	-16
NC(=O)CSc1nnc(-c2ccccc2Br)n1-c1cccc(C(F)(F)F)c1	1	11	-10	-20	nt	-5
CN1C(C(=O)NCc2ccc(OC(F)(F)F)cc2)CC2Cn3c(nc4cc5ccccc5cc43)C21 (stereo not given)	nt	nt	nt	nt	21	nt
CC1(C)C(c2cccs2)=[N+]([O-])C2(CCCCC/C2=N\NC(N)=O)N1O (stereo not given)	1	30*	9	13	1	-3
O=C(Nc1nnc(COc2ccccc2)s1)c1ccco1	4	45*	-40	nt	-11	-12
O=C(O)c1cc(-c2ccc(Cl)cc2)n[nH]1	1	35*	-68	nt	-19	-6
O=C(C1CCN(c2nnc(-n3cccc3)s2)CC1)N1CCN(c2cccc(C(F)(F)F)c2)CC1	3	2	17	29	-26	-6
Cc1ccccc1N=C1NN=C(c2ccccc2F)CS1	1	6	-8	nt	-15	-9
CC1CCN(C(=O)CSc2nnc(-c3cc4ccccc4cc3O)n2Cc2ccco2)CC1	6	25	-26	nt	-16	-6
CCCc1nc2ccc(NC(=O)NCCC(=O)OCC)cc2c(=O)n1Cc1cccc(Cl)c1	10*	32	-43	nt	-8	-6
CC1CCCC(NC(=S)Nc2cccc(S(=O)(=O)N(C)C)c2)C1C (stereo not given)	0	nt	nt	-27	5	nt
COc1ccc(C(=O)NCc2nnc(SC)n2Cc2ccccc2)cc1	0	nt	nt	15	-4	nt
O=c1oc2ccccc2c(O)c1/C=C1\C=Nc2ccccc21	2	11	86*	28	-9	-4
CCOC(=O)c1cc(-c2ccc(OC)cc2)nc2c1c(C)nn2CCC#N	8	30	-54	-350	0	-4
Cc1cccc(NC(=O)c2cc3cc([N+](=O)[O-])ccc3s2)n1	0	nt	nt	9	-12	nt
CCCCN(CC)S(=O)(=O)c1ccc(C(=O)Nc2nnc(-c3cccs3)o2)cc1	8.6*	1	-45	nt	-9	-12
Cc1nc2sc(C(=O)Nc3ccccc3Cc3ccccc3)c(C)c2c(=O)[nH]1	nt	nt	nt	nt	-1	nt
CCOC(=O)c1c(CSC(=N)N)n(-c2ccc(C)cc2)c2cc(Br)c(OC(C)=O)cc12	11*	0	-93	68	-7	-8
CC(=O)c1ccc(NC(=O)Nc2ccncc2)cc1	2	nt	nt	30	-25	nt
CCOc1ccccc1-n1nnnc1SCc1nc2ccccc2s1	9.9*	14	-65	nt	-9	12
COc1ccc(-c2cn[nH]c2N)c(OC)c1	1	1	-70	84*	-2	-13
